Experimental findings from ChEMBL document CHEMBL1149260, “Synthesis of tropeines and allosteric modulation of ionotropic glycine receptors” (J Med Chem, 2004) are described below.

For test [1], the target named is T1, Serotonin 3 (5-HT3) receptor (Rattus norvegicus, UniProt P35563+Q9JJ16).
T1 sequence (P35563 whole entry): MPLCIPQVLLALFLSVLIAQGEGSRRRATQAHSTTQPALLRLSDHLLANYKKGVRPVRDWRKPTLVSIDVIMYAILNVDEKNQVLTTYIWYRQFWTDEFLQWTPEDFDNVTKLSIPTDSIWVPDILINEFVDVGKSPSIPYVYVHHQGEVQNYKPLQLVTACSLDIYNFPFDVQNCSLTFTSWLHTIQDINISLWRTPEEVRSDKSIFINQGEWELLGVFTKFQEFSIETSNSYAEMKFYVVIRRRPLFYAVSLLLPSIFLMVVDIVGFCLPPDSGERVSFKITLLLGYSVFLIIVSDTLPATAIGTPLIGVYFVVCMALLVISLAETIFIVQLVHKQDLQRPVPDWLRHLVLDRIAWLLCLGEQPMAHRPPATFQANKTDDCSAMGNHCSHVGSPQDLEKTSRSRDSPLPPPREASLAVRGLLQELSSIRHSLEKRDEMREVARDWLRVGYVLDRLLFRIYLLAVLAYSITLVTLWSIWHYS
T1 sequence (Q9JJ16 whole entry): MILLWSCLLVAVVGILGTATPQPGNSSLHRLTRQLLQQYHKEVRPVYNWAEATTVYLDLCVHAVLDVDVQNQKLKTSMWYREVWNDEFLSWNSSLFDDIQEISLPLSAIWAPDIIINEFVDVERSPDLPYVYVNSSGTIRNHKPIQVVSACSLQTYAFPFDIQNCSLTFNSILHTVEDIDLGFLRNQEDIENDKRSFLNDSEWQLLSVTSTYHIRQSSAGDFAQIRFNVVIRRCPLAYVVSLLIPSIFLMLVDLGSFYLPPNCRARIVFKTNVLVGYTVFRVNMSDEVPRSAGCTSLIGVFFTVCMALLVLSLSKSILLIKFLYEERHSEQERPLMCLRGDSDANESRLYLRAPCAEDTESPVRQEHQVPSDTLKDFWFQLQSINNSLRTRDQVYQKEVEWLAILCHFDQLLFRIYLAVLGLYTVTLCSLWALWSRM
The test is described as follows: Displacement of [3H]granisetron from 5HT3 receptor in Wistar rat cerebral cortex synaptosomal membranes. It is filed as cell membranes, Membrane. A digest of the protocol:
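Male Wistar rat cerebral cortex plus hippocampus synaptosomal membranes, in 10 mM HEPES with 140 mM NaCl (pH 7.5). Incubated with 0.3 nM [3H]granisetron and varied tropeine concentrations for 2.5 h on ice. Nonspecific binding defined with 10 µM granisetron. Duplicate aliquots filtered on PEI-presoaked GF/B filters. Displacement curves fitted with variable slopes; 3-6 experiments.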
For orientation: Loss of bound radioactivity is the signal in a displacement assay; it reports binding, not function.

Test [2] deals with Serotonin 3 (5-HT3) receptor (Rattus norvegicus) (UniProt P35563+Q9JJ16). The test is described as follows: Selectivity for glycine receptor measured as KA over 5HT3 receptor measured as IC50 in Wistar rat synaptosomal membranes. It is filed as cell membranes.
For a further test, the species on record is Rattus norvegicus. The test is described as follows: Displacement of [3H]strychnine from glycine receptor in Wistar rat spinal cord synaptosomal membranes. Format: cell membranes. As to conditions: Membrane.

SMILES strings stand for the structures.

In general, IC50 refers to the concentration needed to halve the response being measured. Low readings indicate higher potency, high ones lower potency.

In test [1], `CN1[C@@H]2CC[C@H]1C[C@H](OC(=O)c1cccc(Cl)c1)C2` had an IC50 of 67.9 nM. In test [2], the Selectivity ratio stood at 0.15. This molecule also registered a -Log KA in the test filed under Rattus norvegicus of 6.31.
`CN1[C@@H]2CC[C@H]1C[C@H](NC(=O)c1ccccc1)C2`: the -Log KA in the test filed under Rattus norvegicus stood at 4.8.
In the case of `COc1cccc(C(=O)O[C@@H]2C[C@H]3CC[C@@H](C2)N3)c1`, the IC50 in test [1] is 262 nM. Further, the Selectivity ratio in test [2] is 33.5. In the test filed under Rattus norvegicus, the -Log KA was found to be 8.11.
In the test filed under Rattus norvegicus, `CN1[C@@H]2CC[C@H]1C[C@@H](OC(=O)c1cc(Cl)cc(Cl)c1)C2` yielded a -Log KA of 5.99.
With `O=C(O[C@@H]1C[C@H]2CC[C@@H](C1)N2)c1cccc(Cl)c1`, the IC50 in test [1] was 692 nM. Moreover, in test [2], the Selectivity ratio came out at 33.7. This molecule also displayed a -Log KA in the test listed under Rattus norvegicus of 7.65.
The molecule `O=C(O[C@H]1C[C@H]2CC[C@@H](C1)N2)c1ccccc1` (stereo in doubt; 4a) [listing 1 of 2 here] gave an IC50 in test [1] of 1560 nM.
Consider `O=C(O[C@H]1C[C@H]2CC[C@@H](C1)N2)c1ccccc1` (stereo in doubt; 8) [listing 1 of 2 here], for which, in test [2], the Selectivity ratio is 0.98. For the same molecule, in the test listed under Rattus norvegicus, the -Log KA amounted to 5.96.
Molecule `COc1cc(C(=O)O[C@@H]2C[C@H]3CC[C@@H](C2)N3C)cc(OC)c1OC` gave an IC50 in test [1] of 231 nM. In test [2], the Selectivity ratio turned out to be 0.23. The molecule also had a -Log KA in the test listed under Rattus norvegicus of 5.97.
The molecule `CN1[C@@H]2CC[C@H]1C[C@@H](NC(=O)c1cc(Cl)cc3c1OC(C)(C)C3)C2` yielded a -Log KA in the test listed under Rattus norvegicus of 6.57.
Consider `CCN1[C@@H]2CC[C@H]1C[C@@H](OC(=O)c1ccccc1)C2`, for which the IC50 in test [1] is 716 nM. Also, the Selectivity ratio in test [2] was 0.98. This molecule showed a -Log KA in the test filed under Rattus norvegicus of 6.14.
For the molecule `CCc1ccc(C(=O)O[C@@H]2C[C@H]3CC[C@@H](C2)N3C)cc1`, the IC50 in test [1] was 182 nM. Also, the Selectivity ratio in test [2] came to 0.04. In the test filed under Rattus norvegicus, this molecule registered a -Log KA of 5.34.
`COc1cccc(C(=O)O[C@@H]2C[C@H]3CC[C@@H](C2)N3C)c1` had an IC50 in test [1] of 71 nM. Besides, in test [2], the Selectivity ratio amounted to 0.87. The same molecule had a -Log KA in the test filed under Rattus norvegicus of 7.08.
For `CN1[C@@H]2CC[C@H]1C[C@H](OC(=O)c1ccccc1)C2` (stereo in doubt; 2a) [listing 1 of 2 here], the IC50 in test [1] was 299 nM.
Take `CN1[C@@H]2CC[C@H]1C[C@H](OC(=O)c1ccccc1)C2` (stereo in doubt; 7) [listing 1 of 2 here]: the Selectivity ratio in test [2] was 0.3. Besides, the -Log KA in the test listed under Rattus norvegicus is 5.77.
Consider `O=C(O[C@H]1C[C@H]2CC[C@@H](C1)N2)c1ccccc1` (stereo in doubt; 8) [listing 2 of 2 here], for which the IC50 in test [1] was 1000 nM.
Take `CN1[C@@H]2CC[C@H]1C[C@H](OC(=O)c1ccccc1)C2` (stereo in doubt; 7) [listing 2 of 2 here]: in test [1], the IC50 is 499 nM.
On to `CN1[C@@H]2CC[C@H]1C[C@H](OC(=O)c1cccc([N+](=O)[O-])c1)C2`, for which, in the test listed under Rattus norvegicus, the -Log KA came to 5.84.
With `Nc1cccc(C(=O)O[C@@H]2C[C@H]3CC[C@@H](C2)N3)c1`, the IC50 in test [1] was 577 nM. Besides, in test [2], the Selectivity ratio was found to be 10.3. This molecule also displayed a -Log KA in the test listed under Rattus norvegicus of 7.23.
In turn, `CN1[C@@H]2CC[C@H]1C[C@H](OC(=O)c1ccc(C(C)(C)C)cc1)C2` had a -Log KA in the test listed under Rattus norvegicus of 4.53.
In turn, `CN1[C@@H]2CC[C@H]1C[C@@H](OC(=O)c1cc(Cl)cc3c1OC(C)(C)C3)C2` showed an IC50 in test [1] of 7.18 nM. For the same molecule, the Selectivity ratio in test [2] was found to be 0.03. For the same molecule, the -Log KA in the test filed under Rattus norvegicus amounted to 6.63.
For the molecule `CN1[C@@H]2CC[C@H]1C[C@H](OC(=O)c1ccccc1)C2` (stereo in doubt; 2a) [listing 2 of 2 here], the Selectivity ratio in test [2] came out at 0.78. Also, the -Log KA in the test listed under Rattus norvegicus was 6.39.
`CC1(C)Cc2cc(Cl)cc(C(=O)O[C@H]3C[C@H]4CC[C@@H](C3)N4)c2O1` had an IC50 in test [1] of 56.2 nM. Besides, the Selectivity ratio in test [2] came out at 3.37. This molecule also gave a -Log KA in the test filed under Rattus norvegicus of 7.74.
Regarding `CN1[C@@H]2CC[C@H]1C[C@H](OC(=O)c1ccc([N+](=O)[O-])cc1)C2`, the IC50 in test [1] is 1050 nM. Besides, the Selectivity ratio in test [2] was determined as 0.2. The same molecule came in with a -Log KA in the test listed under Rattus norvegicus of 5.29.
Regarding `O=C(O[C@H]1C[C@H]2CC[C@@H](C1)N2)c1ccccc1` (stereo in doubt; 4a) [listing 2 of 2 here], the Selectivity ratio in test [2] is 161. The same molecule had a -Log KA in the test filed under Rattus norvegicus of 7.98.
